According to ChEMBL document CHEMBL1128519, “Semisynthetic chemical modification of the antifungal lipopeptide echinocandin B (ECB): structure-activity studies of the lipophilic and geometric parameters of polyarylated acyl analogs of ECB” (J Med Chem, 1995):
Values after ≈ are worked out from the molar mass of the structure shown. Numbered stars: 1 amine (or outer) side, 2 acyl side, 3 side chain; on linkers, the order of the positions; unused ones are H or OH. Bridge positions count the residues as written; N and C are the ends. Square brackets hold non-standard residues; d marks the D form. Peptide text beside a SMILES is read from it. * marks the point of attachment. pTerphenylCO(4''-OnC5H11) = CCCCCOc1ccc(-c2ccc(-c3ccc(C(=O)*)cc3)cc2)cc1; Orn(4R-OH,5R-OH) = O=C([C@H](C[C@@H](O)[C@@H](O)N[*:3])N[*:1])[*:2]; hTyr(3S-OH,4S-OH) = N[C@H](C(=O)O)[C@H](O)[C@@H](O)c1ccc(O)cc1; X1 = O=C(c1ccc(-c2ccc(-c3ccc(-c4ccccc4)cc3)cc2)cc1)*; Pro(3S-OH,4S-Me) = C[C@H]1CN[C@H](C(=O)O)[C@H]1O; Hyp = O=C(O)[C@@H]1C[C@@H](O)CN1

What was measured:
[1] = test system: Candida albicans; test: Antifungal activity against Candida albicans; format: functional
In short: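 Broth microdilution, C. albicans A26 (ATCC 62342) grown on Sabouraud dextrose agar at 35 °C; inoculum 1 × 10^5 conidia/mL in antibiotic 3 broth. Compounds dissolved at 1.0 mg/mL in methanol, 2-fold serial dilutions from 80 µg/mL, duplicate. Read after 48 h at 35 °C. MIC = lowest concentration completely inhibiting visible growth.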

[2] = molecular target: Beta-1,3-glucan synthase (Candida albicans) (UniProt O13428); test: In vitro inhibition of glucan synthase obtained from Candida albicans at a concentration of 10 ug/mL.
Sequence of Beta-1,3-glucan synthase (Candida albicans) (O13428 as listed by the source): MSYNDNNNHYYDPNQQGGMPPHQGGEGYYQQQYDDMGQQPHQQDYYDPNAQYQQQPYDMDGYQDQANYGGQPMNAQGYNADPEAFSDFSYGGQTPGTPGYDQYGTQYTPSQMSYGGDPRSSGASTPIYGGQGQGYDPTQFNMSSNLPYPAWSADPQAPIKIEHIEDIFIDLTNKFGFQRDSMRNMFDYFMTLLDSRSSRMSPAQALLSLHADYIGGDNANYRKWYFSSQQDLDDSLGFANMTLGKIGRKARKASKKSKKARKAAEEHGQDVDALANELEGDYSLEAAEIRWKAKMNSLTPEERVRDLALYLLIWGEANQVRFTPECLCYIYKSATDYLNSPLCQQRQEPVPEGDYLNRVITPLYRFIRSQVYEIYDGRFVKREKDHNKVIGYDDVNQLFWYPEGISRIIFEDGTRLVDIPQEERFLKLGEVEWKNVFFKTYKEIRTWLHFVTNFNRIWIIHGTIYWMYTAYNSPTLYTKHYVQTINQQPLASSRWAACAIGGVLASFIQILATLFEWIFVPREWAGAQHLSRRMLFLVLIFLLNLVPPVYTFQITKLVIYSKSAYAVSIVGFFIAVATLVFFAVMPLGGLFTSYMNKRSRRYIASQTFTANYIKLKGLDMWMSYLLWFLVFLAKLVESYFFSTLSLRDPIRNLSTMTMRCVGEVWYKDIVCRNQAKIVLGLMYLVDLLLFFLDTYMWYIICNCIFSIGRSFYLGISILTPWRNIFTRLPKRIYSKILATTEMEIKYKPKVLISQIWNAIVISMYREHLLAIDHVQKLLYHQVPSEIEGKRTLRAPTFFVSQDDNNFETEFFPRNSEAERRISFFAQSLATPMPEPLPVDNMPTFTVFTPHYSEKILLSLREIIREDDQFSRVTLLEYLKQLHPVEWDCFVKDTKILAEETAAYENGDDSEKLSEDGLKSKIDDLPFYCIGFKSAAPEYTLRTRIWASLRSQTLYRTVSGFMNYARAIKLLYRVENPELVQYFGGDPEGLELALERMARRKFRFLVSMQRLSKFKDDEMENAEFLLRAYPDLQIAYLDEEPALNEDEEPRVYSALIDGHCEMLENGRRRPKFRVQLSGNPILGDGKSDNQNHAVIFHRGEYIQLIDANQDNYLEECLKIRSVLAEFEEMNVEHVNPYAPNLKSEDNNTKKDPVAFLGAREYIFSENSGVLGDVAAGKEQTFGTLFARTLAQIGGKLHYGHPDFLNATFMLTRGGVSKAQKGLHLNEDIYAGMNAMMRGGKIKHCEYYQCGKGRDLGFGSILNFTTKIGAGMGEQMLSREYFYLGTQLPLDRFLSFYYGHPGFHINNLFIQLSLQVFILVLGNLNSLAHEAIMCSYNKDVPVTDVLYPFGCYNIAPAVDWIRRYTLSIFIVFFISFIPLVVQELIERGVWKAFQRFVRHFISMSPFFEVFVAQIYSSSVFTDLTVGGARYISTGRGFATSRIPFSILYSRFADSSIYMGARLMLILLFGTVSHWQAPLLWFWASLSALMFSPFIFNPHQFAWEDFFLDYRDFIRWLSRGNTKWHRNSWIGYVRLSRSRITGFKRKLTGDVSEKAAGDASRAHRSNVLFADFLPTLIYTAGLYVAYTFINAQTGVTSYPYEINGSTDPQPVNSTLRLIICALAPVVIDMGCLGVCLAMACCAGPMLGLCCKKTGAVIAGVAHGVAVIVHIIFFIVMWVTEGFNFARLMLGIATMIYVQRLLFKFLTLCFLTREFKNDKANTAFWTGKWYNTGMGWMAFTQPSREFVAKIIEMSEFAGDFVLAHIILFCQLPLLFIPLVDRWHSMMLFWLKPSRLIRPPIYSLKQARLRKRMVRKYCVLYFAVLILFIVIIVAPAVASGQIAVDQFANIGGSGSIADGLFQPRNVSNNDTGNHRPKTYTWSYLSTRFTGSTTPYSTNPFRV
In short: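 Purified, solubilized β-(1,3)-D-glucan synthase prepared from C. albicans. Percent inhibition measured at 10 µg/mL compound, single determination.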

[3] = test system: Candida albicans; test: In vivo antifungal activity administered intraperitoneally against Candida albicans infections in mice.; format: functional; details: ip
In short: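 Male ICR mice (18-20 g), X-irradiated with 400 r 24 h before iv tail-vein infection with 2 × 10^6 C. albicans A26 cells in saline. Compounds suspended in β-cyclodextrin, given parenterally at 0, 4, 24 and 48 h post-infection. 10 mice per dose, top dose 10 mg/kg with 2-fold dilutions down to 0.039 mg/kg. 7-day survival; ED50 by Reed-Muench.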

[4] = test system: Candida albicans; test: In vivo antifungal activity administered orally against Candida albicans infections in mice.; format: functional; details: po
In short: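 X-irradiated (400 r, 24 h prior) male ICR mice infected iv with 2 × 10^6 C. albicans A26 cells. Oral gavage in cremophor (5%)/linoleic acid (8%)/water vehicle, b.i.d. × 4 starting immediately post-infection. 10 mice per dose level. Study ends at day 7; ED50 = dose giving 50% survival, by Reed-Muench.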

| SMILES | MIC [1] [ng/mL] | inhibition [2] [%] | ED50 [3] [mg/kg] | ED50 [4] [mg/kg] |
| --- | --- | --- | --- | --- |
| CCCCCOc1ccc(-c2ccc(-c3ccc(C(=O)N[C@H]4C[C@@H](O)[C@@H](O)NC(=O)[C@@H]5[C@@H](O)[C@@H](C)CN5C(=O)[C@H]([C@@H](C)O)NC(=O)[C@H]([C@H](O)[C@@H](O)c5ccc(O)cc5)NC(=O)[C@@H]5C[C@@H](O)CN5C(=O)[C@H]([C@@H](C)O)NC4=O)cc3)cc2)cc1 [ANIDULAFUNGIN] ({pTerphenylCO(4''-OnC5H11)}-[Orn(4R-OH,5R-OH)]T[Hyp][hTyr(3S-OH,4S-OH)]T[Pro(3S-OH,4S-Me)]; lactam 1-C) | 5 (≈ 4.38 nM) | 75 | 0.3 | 7.8 |
| C[C@@H](O)[C@@H]1NC(=O)[C@H]([C@H](O)[C@@H](O)c2ccc(O)cc2)NC(=O)[C@@H]2C[C@@H](O)CN2C(=O)[C@H]([C@@H](C)O)NC(=O)[C@@H](NC(=O)c2ccc(-c3ccc(-c4ccc(-c5ccccc5)cc4)cc3)cc2)C[C@@H](O)[C@@H](O)NC(=O)[C@@H]2[C@@H](O)[C@@H](C)CN2C1=O (X1-[Orn(4R-OH,5R-OH)]T[Hyp][hTyr(3S-OH,4S-OH)]T[Pro(3S-OH,4S-Me)]; lactam 1-C) | < 10 | 74.7 | 0.4 | 39.7 |
